According to ChEMBL document CHEMBL1667819, “Aminopyridinecarboxamide-based inhaled IKK-2 inhibitors for asthma and COPD: Structure-activity relationship” (Bioorg Med Chem, 2011):

Tests used:
PBMC = assay: Inhibition of LPS-stimulated TNFalpha release in human PBMC; type: functional, cell-based
Outline: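 PBMC were Ficoll-isolated from heparinized blood of healthy donors and plated at 2.5 × 10⁵ cells/well in RPMI 1640 with 5% FBS and penicillin–streptomycin. Cells were preincubated with compound for 1 h, then stimulated with LPS (20 ng/ml) for 16 h. Supernatant TNFα was measured by ELISA, and IC50 is the mean of ≥3 experiments.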

[1] = Half life in human liver microsomes
[2] = target: Voltage-gated inwardly rectifying potassium channel KCNH2 (Homo sapiens, UniProt Q12809); assay: Displacement of dofetilide from human ERG transfected in HEK293 cells by fluorescence polarization assay
Voltage-gated inwardly rectifying potassium channel KCNH2, sequence (Q12809 whole entry): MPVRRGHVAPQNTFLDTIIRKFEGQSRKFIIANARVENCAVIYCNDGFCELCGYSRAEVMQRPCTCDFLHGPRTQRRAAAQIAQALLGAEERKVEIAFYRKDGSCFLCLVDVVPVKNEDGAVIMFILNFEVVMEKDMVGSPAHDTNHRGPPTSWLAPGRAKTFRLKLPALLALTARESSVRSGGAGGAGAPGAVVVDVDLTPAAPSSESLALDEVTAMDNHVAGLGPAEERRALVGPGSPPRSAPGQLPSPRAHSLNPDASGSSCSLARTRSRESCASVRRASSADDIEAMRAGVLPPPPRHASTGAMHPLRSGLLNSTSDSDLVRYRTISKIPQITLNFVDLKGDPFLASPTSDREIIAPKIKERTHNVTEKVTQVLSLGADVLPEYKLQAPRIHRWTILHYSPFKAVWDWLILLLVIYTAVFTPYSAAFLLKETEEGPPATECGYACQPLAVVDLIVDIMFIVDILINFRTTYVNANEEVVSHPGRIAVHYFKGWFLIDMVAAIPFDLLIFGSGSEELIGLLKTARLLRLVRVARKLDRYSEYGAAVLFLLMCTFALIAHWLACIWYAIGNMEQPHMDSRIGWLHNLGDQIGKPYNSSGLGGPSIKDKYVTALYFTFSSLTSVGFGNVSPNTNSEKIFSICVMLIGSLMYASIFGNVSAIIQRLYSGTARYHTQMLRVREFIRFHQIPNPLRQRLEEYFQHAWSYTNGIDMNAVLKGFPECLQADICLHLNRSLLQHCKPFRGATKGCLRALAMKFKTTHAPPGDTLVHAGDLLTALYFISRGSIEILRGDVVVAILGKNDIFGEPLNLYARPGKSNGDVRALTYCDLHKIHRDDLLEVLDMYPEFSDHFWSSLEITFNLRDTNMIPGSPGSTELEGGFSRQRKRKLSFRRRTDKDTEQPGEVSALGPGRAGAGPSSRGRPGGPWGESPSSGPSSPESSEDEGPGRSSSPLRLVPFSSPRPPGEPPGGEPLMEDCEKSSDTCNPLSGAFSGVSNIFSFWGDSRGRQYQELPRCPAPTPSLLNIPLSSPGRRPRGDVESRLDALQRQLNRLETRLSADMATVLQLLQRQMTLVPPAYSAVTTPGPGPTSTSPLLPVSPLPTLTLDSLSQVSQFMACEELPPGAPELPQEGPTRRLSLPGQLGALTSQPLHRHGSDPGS
Outline: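 Competition binding used membranes from HEK-293 cells transfected with hERG. Test compound competed with Cy3B-tagged N-desmethyl dofetilide for channel binding, with fluorescence polarization read-out. Values are given as % of effect.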

[3] = target: T1, Inhibitor of nuclear factor kappa-B kinase subunit beta (Homo sapiens) (UniProt O14920); assay: Binding affinity to human recombinant IKK2 assessed as half life
T1 sequence (whole entry): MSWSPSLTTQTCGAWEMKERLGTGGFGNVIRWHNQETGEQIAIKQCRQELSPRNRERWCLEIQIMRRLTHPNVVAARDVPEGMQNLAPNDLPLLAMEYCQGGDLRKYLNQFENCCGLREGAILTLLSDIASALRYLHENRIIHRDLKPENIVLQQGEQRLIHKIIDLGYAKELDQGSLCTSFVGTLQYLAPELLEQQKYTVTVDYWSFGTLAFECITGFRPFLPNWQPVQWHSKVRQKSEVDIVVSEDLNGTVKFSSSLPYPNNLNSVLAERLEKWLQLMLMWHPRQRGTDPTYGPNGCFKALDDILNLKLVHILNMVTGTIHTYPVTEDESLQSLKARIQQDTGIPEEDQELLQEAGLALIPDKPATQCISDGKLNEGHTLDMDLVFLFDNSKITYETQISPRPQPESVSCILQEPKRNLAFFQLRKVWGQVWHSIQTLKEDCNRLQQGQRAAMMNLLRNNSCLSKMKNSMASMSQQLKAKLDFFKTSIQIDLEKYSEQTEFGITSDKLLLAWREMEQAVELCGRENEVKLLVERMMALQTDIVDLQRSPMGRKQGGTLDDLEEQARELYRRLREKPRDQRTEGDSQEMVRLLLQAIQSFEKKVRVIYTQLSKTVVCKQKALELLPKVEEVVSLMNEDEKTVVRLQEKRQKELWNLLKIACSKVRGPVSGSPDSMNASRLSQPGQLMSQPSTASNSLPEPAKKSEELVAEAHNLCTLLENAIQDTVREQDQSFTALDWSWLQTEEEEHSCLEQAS

[4] = target: T2, Inhibitor of nuclear factor kappa-B kinase subunit beta (Homo sapiens, UniProt O14920); assay: Inhibition of human recombinant IKK2
T2 sequence (O14920 whole entry): T1 sequence (whole entry)

[5] = target: T1, Inhibitor of nuclear factor kappa-B kinase subunit beta (Homo sapiens); assay: Binding affinity to human IKK2 in PBMC assessed as half life by cell-based assay
Outline: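 Cryopreserved PBMC were thawed and plated, then exposed to compound for 1 h. Compound was removed by four spin-and-aspirate washes, and an unwashed plate served as control. Loss of inhibition after washout gave the cellular half-life.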

SMILES	half-life ([1]; liver microsomes)	T1/2 [3]	IC50 [4]	T1/2 [5]	half-life ([1]; microsomes)	IC50 (PBMC)	inhibition (INH) [2]
COCCOCCCn1cc(CN2CCN(c3cc(C(=O)Nc4ccc5c(c4)-c4c(c(C(N)=O)nn4-c4ccc(F)cc4)CC5)c(Cl)cn3)CC2)cn1	0.05 h	4 h	6.6 nM	< 4 h		21 nM	69%
CN1CCN(c2cc(C(=O)Nc3ccc4c(c3)-c3c(c(C(N)=O)nn3-c3ccc(F)cc3)CC4)c(Cl)cn2)CC1		3 h	1.6 nM			39 nM	
CN1CCN(c2cc(C(=O)Nc3ccc4c(c3)-c3c(c(C(N)=O)nn3-c3ccc(O)c(Cl)c3)CC4)c(Cl)cn2)CC1		1 h	2.8 nM			46 nM	
CN1CCN(c2cc(C(=O)Nc3ccc4c(c3)-c3c(c(C(N)=O)nn3-c3ccc(F)c(F)c3)CC4)c(Cl)cn2)CC1			10 nM			65 nM	
CCOC(=O)Cn1cc(CN2CCN(c3cc(C(=O)Nc4ccc5c(c4)-c4c(c(C(N)=O)nn4-c4cccc(F)c4)CC5)c(Cl)cn3)CC2)cn1	0.05 h	5 h	5 nM	> 4 h		9 nM	78%
COCCNc1cc(C(=O)Nc2ccc3c(c2)-c2c(c(C(N)=O)nn2-c2ccc(F)cc2)CC3)c(Cl)cn1		0.1 h	0.6 nM			134 nM	
COc1ccc(-n2nc(C(N)=O)c3c2-c2cc(NC(=O)c4cc(N5CCN(C)CC5)ncc4Cl)ccc2CC3)cc1			6.1 nM			33 nM	
NC(=O)c1nn(-c2ccc(F)cc2)c2c1CCc1ccc(NC(=O)c3cc(N4CCC(O)CC4)ncc3Cl)cc1-2		0.1 h	0.6 nM			15 nM	
Cc1ccc(-n2nc(C(N)=O)c3c2-c2cc(NC(=O)c4cc(N5CCN(C)CC5)ncc4Cl)ccc2CC3)cc1			14 nM			38 nM	
CN1CCN(c2cc(C(=O)Nc3ccc4c(c3)-c3c(c(C(N)=O)nn3-c3ccc(Cl)c(O)c3)CC4)c(Cl)cn2)CC1		1 h	2.2 nM				
Cn1cc(CN2CCN(c3cc(C(=O)Nc4ccc5c(c4)-c4c(c(C(N)=O)nn4-c4ccc(F)cc4)CC5)c(Cl)cn3)CC2C(=O)O)cn1 (centres undefined)		0.3 h	3.9 nM			432 nM	
CN1CCN(c2cc(C(=O)Nc3ccc4c(c3)-c3c(c(C(N)=O)nn3-c3ccc(O)cc3)CC4)c(Cl)cn2)CC1		1 h	3.5 nM			75 nM	
CN1CCN(c2cc(C(=O)Nc3ccc4c(c3)-c3c(c(C(N)=O)nn3-c3cccc(F)c3)CC4)c(Cl)cn2)CC1		2 h	4.8 nM			14 nM	
NC(=O)c1nn(-c2ccc(F)cc2)c2c1CCc1ccc(NC(=O)c3cc(N4CCN(Cc5cn[nH]c5)CC4)ncc3Cl)cc1-2		3 h	1.9 nM		0.133 h	16 nM	78%
COCCN1CCN(c2cc(C(=O)Nc3ccc4c(c3)-c3c(c(C(N)=O)nn3-c3ccc(F)cc3)CC4)c(Cl)cn2)CC1		0.6 h	1.9 nM			8 nM	
Cn1cc(CN2CCN(c3cc(C(=O)Nc4ccc5c(c4)-c4c(c(C(N)=O)nn4-c4cccc(F)c4)CC5)c(Cl)cn3)CC2)cn1		3 h			0.233 h	14 nM	83%
Cc1c(CN2CCN(c3cc(C(=O)Nc4ccc5c(c4)-c4c(c(C(N)=O)nn4-c4ccc(F)cc4)CC5)c(Cl)cn3)CC2)cnn1C		8 h	2.8 nM			67 nM	
Cn1cc(CN2CCN(c3cc(C(=O)Nc4ccc5c(c4)-c4c(c(C(N)=O)nn4-c4ccc(F)cc4)CC5)c(Cl)cn3)C(C(=O)O)C2)cn1 (centres undefined)		4.2 h	0.5 nM			529 nM	
C[C@H]1CN(c2cc(C(=O)Nc3ccc4c(c3)-c3c(c(C(N)=O)nn3-c3ccc(F)cc3)CC4)c(Cl)cn2)CCN1Cc1cnn(C)c1		6 h	3.5 nM			9 nM	
CN1CCN(c2cc(C(=O)Nc3ccc4c(c3)-c3c(c(C(N)=O)nn3-c3cccc(O)c3)CC4)c(Cl)cn2)CC1		1 h	1.2 nM			89 nM	
Cc1nn(C)cc1CN1CCN(c2cc(C(=O)Nc3ccc4c(c3)-c3c(c(C(N)=O)nn3-c3ccc(F)cc3)CC4)c(Cl)cn2)CC1		8 h	4.3 nM			118 nM	

Continued, in another order:

half-life ([1]; liver microsomes)	T1/2 [3]	IC50 [4]	T1/2 [5]	half-life ([1]; microsomes)	SMILES	IC50 (PBMC)	inhibition (INH) [2]
	5 h	2 nM			CC(C)NC(=O)Cn1cc(CN2CCN(c3cc(C(=O)Nc4ccc5c(c4)-c4c(c(C(N)=O)nn4-c4ccc(F)cc4)CC5)c(Cl)cn3)CC2)cn1	36 nM	94%
0.133 h	5 h	2.3 nM	< 4 h		CN(C)C(=O)Cn1cc(CN2CCN(c3cc(C(=O)Nc4ccc5c(c4)-c4c(c(C(N)=O)nn4-c4ccc(F)cc4)CC5)c(Cl)cn3)CC2)cn1	13 nM	50%
0.05 h	5 h	1 nM	> 4 h		CCOC(=O)Cn1cc(CN2CCN(c3cc(C(=O)Nc4ccc5c(c4)-c4c(c(C(N)=O)nn4-c4ccc(F)cc4)CC5)c(Cl)cn3)CC2)cn1	6 nM	95%
0.05 h	6 h	1.3 nM	> 4 h		COCCNC(=O)Cn1cc(CN2CCN(c3cc(C(=O)Nc4ccc5c(c4)-c4c(c(C(N)=O)nn4-c4ccc(F)cc4)CC5)c(Cl)cn3)CC2)cn1	10 nM	58%
	4 h	10.2 nM	> 4 h		NC(=O)c1nn(-c2ccc(F)cc2)c2c1CCc1ccc(NC(=O)c3cc(N4CCN(Cc5cnn(CC(=O)N(CCO)CCO)c5)CC4)ncc3Cl)cc1-2	474 nM	-1%
	5 h	2.2 nM	> 4 h	0.15 h	NC(=O)c1nn(-c2ccc(F)cc2)c2c1CCc1ccc(NC(=O)c3cc(N4CCN(Cc5cnn(CCCO)c5)CC4)ncc3Cl)cc1-2	15 nM	49%
	6 h	3.3 nM		0.6 h	CN(C)CCCNC(=O)Cn1cc(CN2CCN(c3cc(C(=O)Nc4ccc5c(c4)-c4c(c(C(N)=O)nn4-c4ccc(F)cc4)CC5)c(Cl)cn3)CC2)cn1	26 nM	34%
0.183 h	4 h	3.7 nM	> 4 h		CN(C)CCCn1cc(CN2CCN(c3cc(C(=O)Nc4ccc5c(c4)-c4c(c(C(N)=O)nn4-c4ccc(F)cc4)CC5)c(Cl)cn3)CC2)cn1	12 nM	42%
0.283 h	4 h	3 nM			Cn1cc(CN2CCN(c3cc(C(=O)Nc4ccc5c(c4)-c4c(c(C(N)=O)nn4-c4ccc(F)cc4)CC5)c(Cl)cn3)CC2)cn1	11 nM	91%
0.05 h	6 h	4.7 nM	> 4 h		CCOC(=O)CCn1cc(CN2CCN(c3cc(C(=O)Nc4ccc5c(c4)-c4c(c(C(N)=O)nn4-c4ccc(F)cc4)CC5)c(Cl)cn3)CC2)cn1	14 nM	90%
	4 h	1.3 nM	> 4 h		COCCOC(=O)Cn1cc(CN2CCN(c3cc(C(=O)Nc4ccc5c(c4)-c4c(c(C(N)=O)nn4-c4ccc(F)cc4)CC5)c(Cl)cn3)CC2)cn1	9 nM	66%
	6 h	1.1 nM			COC(=O)Cn1cc(CN2CCN(c3cc(C(=O)Nc4ccc5c(c4)-c4c(c(C(N)=O)nn4-c4ccc(F)cc4)CC5)c(Cl)cn3)CC2)cn1	54 nM	24%
2 h		0.5 nM			NC(=O)c1nn(-c2ccc(F)cc2)c2c1CCc1ccc(NC(=O)c3cc(N4CCN(Cc5cnn(CC(=O)O)c5)CC4)ncc3Cl)cc1-2	221 nM	29%
	> 8 h	4.2 nM			CCn1cc(CN2CCN(c3cc(C(=O)Nc4ccc5c(c4)-c4c(c(C(N)=O)nn4-c4ccc(F)cc4)CC5)c(Cl)cn3)CC2)cn1	102 nM	
